Source: ChEMBL document CHEMBL1949612, “Design, synthesis, and functionalization of dimeric peptides targeting chemokine receptor CXCR4” (J Med Chem, 2011)
*1 amine or outer side, *2 acyl side, *3 side chain or, on linkers, in order; H or OH if unused. Where a SMILES comes first, the peptide text is derived from it. Bridges are numbered along the chain shown (N, C = ends). Roman numbers before positions name the chains, in order. [ ]: non-standard residue; d: D form. The star is where a group is joined. C16 diacid = O=C(O)CCCCCCCCCCCCCCC(=O)*; Sebacoyl = O=C(CCCCCCCCC(=O)[*:2])[*:1]; 2Nal = N[C@@H](Cc1ccc2ccccc2c1)C(=O)O; Suberoyl = O=C(CCCCCCC(=O)[*:2])[*:1]; Adipoyl = O=C(CCCCC(=O)[*:2])[*:1]; Glutaryl = O=C(CCCC(=O)[*:2])[*:1]; dNMeOrn = CN[C@H](CCCN)C(=O)O; Suc = O=C(CCC(=O)[*:2])[*:1]

Molecular target: C-X-C chemokine receptor type 4 (Homo sapiens, UniProt P61073)
Sequence (P61073 whole entry): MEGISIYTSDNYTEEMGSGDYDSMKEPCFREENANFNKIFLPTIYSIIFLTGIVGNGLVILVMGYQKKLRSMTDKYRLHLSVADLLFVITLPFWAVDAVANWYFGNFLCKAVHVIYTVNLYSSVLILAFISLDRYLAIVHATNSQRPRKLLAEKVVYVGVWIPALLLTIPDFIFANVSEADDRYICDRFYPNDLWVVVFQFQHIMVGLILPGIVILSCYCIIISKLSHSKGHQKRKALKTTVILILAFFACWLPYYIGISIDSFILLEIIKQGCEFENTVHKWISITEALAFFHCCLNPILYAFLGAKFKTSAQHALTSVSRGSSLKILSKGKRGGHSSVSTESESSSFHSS
Assay: Displacement of [125I]-CPCR4 from CXCR4 receptor in human Jurkat cells after 2 hrs by gamma counting
Assay type: cell-based
In short: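 Whole Jurkat cells (400000 per tube) in PBS/0.2% BSA were incubated with ~0.1 nM (3.1 kBq) 125I-CPCR4 and test peptide at 10^-11 to 10^-5 M, shaken 2 h at RT. Nonspecific binding was taken with 1 μM unlabeled CPCR4. Cells were pelleted, washed twice with cold PBS, and bound activity was counted. Runs were done in triplicate, repeated 2–3 times. IC50 was fitted by nonlinear regression.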

IC50 [nM]	SMILES
1000	CC(=O)NCCC[C@@H]1C(=O)N[C@@H](CCCNC(N)=O)C(=O)N[C@@H](Cc2ccc3ccccc3c2)C(=O)NCC(=O)N[C@H](Cc2ccc(O)cc2)C(=O)N1C
6	CN1C(=O)[C@@H](Cc2ccc(O)cc2)NC(=O)CNC(=O)[C@H](Cc2ccc3ccccc3c2)NC(=O)[C@H](CCCNC(=N)N)NC(=O)[C@H]1CCCN
60	CC(=O)NCCC[C@@H]1C(=O)N[C@@H](CCCNC(=N)N)C(=O)N[C@@H](Cc2ccc3ccccc3c2)C(=O)NCC(=O)N[C@H](Cc2ccc(O)cc2)C(=O)N1C
19	CN1C(=O)[C@@H](Cc2ccc(O)cc2)NC(=O)CNC(=O)[C@H](Cc2ccc3ccccc3c2)NC(=O)[C@H](CCCN=C(N)N)NC(=O)[C@H]1CCCNC(=O)CCCC(=O)NCCC[C@@H]1C(=O)N[C@@H](CCCNC(N)=O)C(=O)N[C@@H](Cc2ccc3ccccc3c2)C(=O)NCC(=O)N[C@H](Cc2ccc(O)cc2)C(=O)N1C
4	CN1C(=O)[C@@H](Cc2ccc(O)cc2)NC(=O)CNC(=O)[C@H](Cc2ccc3ccccc3c2)NC(=O)[C@H](CCCN=C(N)N)NC(=O)[C@H]1CCCNC(=O)CCCCCCCCCCCC(=O)NCCC[C@@H]1C(=O)N[C@@H](CCCNC(N)=O)C(=O)N[C@@H](Cc2ccc3ccccc3c2)C(=O)NCC(=O)N[C@H](Cc2ccc(O)cc2)C(=O)N1C
8	CN1C(=O)[C@@H](Cc2ccc(O)cc2)NC(=O)CNC(=O)[C@H](Cc2ccc3ccccc3c2)NC(=O)[C@H](CCCN=C(N)N)NC(=O)[C@H]1CCCNC(=O)CNC(=O)CC(=O)NCC(=O)NCCC[C@@H]1C(=O)N[C@@H](CCCN=C(N)N)C(=O)N[C@@H](Cc2ccc3ccccc3c2)C(=O)NCC(=O)N[C@H](Cc2ccc(O)cc2)C(=O)N1C
6	CN1C(=O)[C@@H](Cc2ccc(O)cc2)NC(=O)CNC(=O)[C@H](Cc2ccc3ccccc3c2)NC(=O)[C@H](CCCNC(=N)N)NC(=O)[C@H]1CCCNC(=O)CNC(=O)CCC(=O)NCC(=O)NCCC[C@@H]1C(=O)N[C@@H](CCCNC(=N)N)C(=O)N[C@@H](Cc2ccc3ccccc3c2)C(=O)NCC(=O)N[C@H](Cc2ccc(O)cc2)C(=O)N1C
14	CN1C(=O)[C@@H](Cc2ccc(O)cc2)NC(=O)CNC(=O)[C@H](Cc2ccc3ccccc3c2)NC(=O)[C@H](CCCNC(=N)N)NC(=O)[C@H]1CCCNC(=O)CNC(=O)CCCC(=O)NCC(=O)NCCC[C@@H]1C(=O)N[C@@H](CCCNC(=N)N)C(=O)N[C@@H](Cc2ccc3ccccc3c2)C(=O)NCC(=O)N[C@H](Cc2ccc(O)cc2)C(=O)N1C
98	CN1C(=O)[C@@H](Cc2ccc(O)cc2)NC(=O)CNC(=O)[C@H](Cc2ccc3ccccc3c2)NC(=O)[C@H](CCCNC(=N)N)NC(=O)[C@H]1CCCNC(=O)C[C@H](NC(=O)CCCCCNC(=O)CN1CCN(CC(=O)O)CCN(CC(=O)O)CCN(CC(=O)O)CC1)C(=O)NCCC[C@@H]1C(=O)N[C@@H](CCCNC(=N)N)C(=O)N[C@@H](Cc2ccc3ccccc3c2)C(=O)NCC(=O)N[C@H](Cc2ccc(O)cc2)C(=O)N1C
31	CN1C(=O)[C@@H](Cc2ccc(O)cc2)NC(=O)CNC(=O)[C@H](Cc2ccc3ccccc3c2)NC(=O)[C@H](CCCNC(=N)N)NC(=O)[C@H]1CCCNC(=O)CC(CC(=O)NCCC[C@@H]1C(=O)N[C@@H](CCCNC(=N)N)C(=O)N[C@@H](Cc2ccc3ccccc3c2)C(=O)NCC(=O)N[C@H](Cc2ccc(O)cc2)C(=O)N1C)NC(=O)CCCCCNC(=O)CN1CCN(CC(=O)O)CCN(CC(=O)O)CCN(CC(=O)O)CC1 (stereo partly drawn)
39	CN1C(=O)[C@@H](Cc2ccc(O)cc2)NC(=O)CNC(=O)[C@H](Cc2ccc3ccccc3c2)NC(=O)[C@H](CCCNC(=N)N)NC(=O)[C@H]1CCCNC(=O)CNC(=O)C[C@H](NC(=O)CCCCCNC(=O)CN1CCN(CC(=O)O)CCN(CC(=O)O)CCN(CC(=O)O)CC1)C(=O)NCC(=O)NCCC[C@@H]1C(=O)N[C@@H](CCCNC(=N)N)C(=O)N[C@@H](Cc2ccc3ccccc3c2)C(=O)NCC(=O)N[C@H](Cc2ccc(O)cc2)C(=O)N1C
17	CN1C(=O)[C@@H](Cc2ccc(O)cc2)NC(=O)CNC(=O)[C@H](Cc2ccc3ccccc3c2)NC(=O)[C@H](CCCN=C(N)N)NC(=O)[C@H]1CCCNC(=O)CNC(=O)CC(CC(=O)NCC(=O)NCCC[C@@H]1C(=O)N[C@@H](CCCN=C(N)N)C(=O)N[C@@H](Cc2ccc3ccccc3c2)C(=O)NCC(=O)N[C@H](Cc2ccc(O)cc2)C(=O)N1C)NC(=O)CCCCCNC(=O)CN1CCN(CC(=O)O)CCN(CC(=O)O)CCN(CC(=O)O)CC1
4	CN1C(=O)[C@@H](Cc2ccc(O)cc2)NC(=O)CNC(=O)[C@H](Cc2ccc3ccccc3c2)NC(=O)[C@H](CCCN=C(N)N)NC(=O)[C@H]1CCCNC(=O)CCCCC(=O)NCCC[C@@H]1C(=O)N[C@@H](CCCN=C(N)N)C(=O)N[C@@H](Cc2ccc3ccccc3c2)C(=O)NCC(=O)N[C@H](Cc2ccc(O)cc2)C(=O)N1C (I: cyclo([2Nal]G[dY][dNMeOrn]R) / II: cyclo([2Nal]G[dY][dNMeOrn]R); linker I:4-II:4 via Adipoyl)
33	CN1C(=O)[C@@H](Cc2ccc(O)cc2)NC(=O)CNC(=O)[C@H](Cc2ccc3ccccc3c2)NC(=O)[C@H](CCCNC(=N)N)NC(=O)[C@H]1CCCNC(=O)CCCCCCCCCCCCCCC(=O)NCCC[C@@H]1C(=O)N[C@@H](CCCNC(=N)N)C(=O)N[C@@H](Cc2ccc3ccccc3c2)C(=O)NCC(=O)N[C@H](Cc2ccc(O)cc2)C(=O)N1C (I: cyclo([2Nal]G[dY][dNMeOrn]R) / II: cyclo([2Nal]G[dY][dNMeOrn]R); linker I:4-II:4 via C16 diacid)
4	CN1C(=O)[C@@H](Cc2ccc(O)cc2)NC(=O)CNC(=O)[C@H](Cc2ccc3ccccc3c2)NC(=O)[C@H](CCCNC(=N)N)NC(=O)[C@H]1CCCNC(=O)CCCC(=O)NCCC[C@@H]1C(=O)N[C@@H](CCCNC(=N)N)C(=O)N[C@@H](Cc2ccc3ccccc3c2)C(=O)NCC(=O)N[C@H](Cc2ccc(O)cc2)C(=O)N1C (I: cyclo([2Nal]G[dY][dNMeOrn]R) / II: cyclo([2Nal]G[dY][dNMeOrn]R); linker I:4-II:4 via Glutaryl)
2	CN1C(=O)[C@@H](Cc2ccc(O)cc2)NC(=O)CNC(=O)[C@H](Cc2ccc3ccccc3c2)NC(=O)[C@H](CCCN=C(N)N)NC(=O)[C@H]1CCCNC(=O)CCCCCCCCC(=O)NCCC[C@@H]1C(=O)N[C@@H](CCCN=C(N)N)C(=O)N[C@@H](Cc2ccc3ccccc3c2)C(=O)NCC(=O)N[C@H](Cc2ccc(O)cc2)C(=O)N1C (I: cyclo([2Nal]G[dY][dNMeOrn]R) / II: cyclo([2Nal]G[dY][dNMeOrn]R); linker I:4-II:4 via Sebacoyl)
3	CN1C(=O)[C@@H](Cc2ccc(O)cc2)NC(=O)CNC(=O)[C@H](Cc2ccc3ccccc3c2)NC(=O)[C@H](CCCNC(=N)N)NC(=O)[C@H]1CCCNC(=O)CCCCCCC(=O)NCCC[C@@H]1C(=O)N[C@@H](CCCNC(=N)N)C(=O)N[C@@H](Cc2ccc3ccccc3c2)C(=O)NCC(=O)N[C@H](Cc2ccc(O)cc2)C(=O)N1C (I: cyclo([2Nal]G[dY][dNMeOrn]R) / II: cyclo([2Nal]G[dY][dNMeOrn]R); linker I:4-II:4 via Suberoyl)
12	CN1C(=O)[C@@H](Cc2ccc(O)cc2)NC(=O)CNC(=O)[C@H](Cc2ccc3ccccc3c2)NC(=O)[C@H](CCCNC(=N)N)NC(=O)[C@H]1CCCNC(=O)CCC(=O)NCCC[C@@H]1C(=O)N[C@@H](CCCNC(=N)N)C(=O)N[C@@H](Cc2ccc3ccccc3c2)C(=O)NCC(=O)N[C@H](Cc2ccc(O)cc2)C(=O)N1C (I: cyclo([2Nal]G[dY][dNMeOrn]R) / II: cyclo([2Nal]G[dY][dNMeOrn]R); linker I:4-II:4 via Suc)
